Experimental findings from ChEMBL document CHEMBL1141940, “N-[(3S)-1-benzylpyrrolidin-3-yl]-(2-thienyl)benzamides: human dopamine D4 ligands with high affinity for the 5-HT2A receptor” (Bioorg Med Chem Lett, 2005) are described below.

One may read the Ki as the equilibrium dissociation constant of an inhibitor or competing ligand from its target. Higher therefore signals weaker binding. As a reminder, the inhibition is the relative decrease from the control value, in per cent.

The target in one assay is T1, D(4) dopamine receptor (Homo sapiens, UniProt P21917).
T1 sequence (P21917 whole entry): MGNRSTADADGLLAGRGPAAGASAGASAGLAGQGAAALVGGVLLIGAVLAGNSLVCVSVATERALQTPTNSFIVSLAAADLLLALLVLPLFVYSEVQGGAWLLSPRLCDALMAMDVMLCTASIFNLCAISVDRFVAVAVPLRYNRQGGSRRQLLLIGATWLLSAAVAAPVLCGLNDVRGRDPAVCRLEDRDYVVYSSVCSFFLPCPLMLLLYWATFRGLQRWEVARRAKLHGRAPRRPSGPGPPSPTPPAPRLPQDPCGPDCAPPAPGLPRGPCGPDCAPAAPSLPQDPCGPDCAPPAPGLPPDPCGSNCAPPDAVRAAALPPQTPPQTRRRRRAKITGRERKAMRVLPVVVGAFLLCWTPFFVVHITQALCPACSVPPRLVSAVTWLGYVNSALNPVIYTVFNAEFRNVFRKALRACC
Kind of assay: Displacement of [3H]spiperone from cloned human dopamine D4.2 receptor in […] cells. It counts as cell-based. The method, boiled down: (§1)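 […] cells stably transfected with cloned receptor: hD4 (D4.2 subtype) with [3H]spiperone, h5-HT2A with [3H]ketanserin. Non-specific binding was defined with methysergide. Ki came from Cheng–Prusoff conversion and is the mean of at least two independent determinations ± SEM.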
In general terms: Displacement assays read how much labelled ligand stays bound in the presence of the test substance.

In assay [1] the target is T2, 5-hydroxytryptamine receptor 2A (Homo sapiens, UniProt P28223). Put plainly: Displacement of [3H]ketanserin from cloned human 5HT2A receptor in […] cells. The format is cell-based. An outline of the steps: as §1
T2 sequence (P28223 whole entry): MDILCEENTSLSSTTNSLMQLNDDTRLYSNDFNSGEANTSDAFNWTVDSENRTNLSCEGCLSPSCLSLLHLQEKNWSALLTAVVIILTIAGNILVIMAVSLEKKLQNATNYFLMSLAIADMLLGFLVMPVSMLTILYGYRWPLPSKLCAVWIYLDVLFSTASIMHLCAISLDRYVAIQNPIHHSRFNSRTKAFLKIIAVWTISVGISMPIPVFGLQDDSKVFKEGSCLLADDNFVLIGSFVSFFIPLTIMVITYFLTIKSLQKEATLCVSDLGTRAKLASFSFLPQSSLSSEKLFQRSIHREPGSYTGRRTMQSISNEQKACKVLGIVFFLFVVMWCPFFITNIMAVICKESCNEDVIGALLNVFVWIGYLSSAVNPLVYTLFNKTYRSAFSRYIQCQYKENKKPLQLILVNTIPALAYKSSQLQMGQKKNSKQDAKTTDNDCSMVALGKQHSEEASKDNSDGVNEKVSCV
Assay [2] has as its target T3, D(2) dopamine receptor (Homo sapiens, UniProt P14416). Kind of assay: Inhibitory activity against human dopamine D2(short) receptor in rat pituitary GH4C1 cells at 100 nM. To be noted: Pituitary gland cell. The format is cell-based.
The target of assay [3] is T4, Adrenergic receptor alpha-1 (Rattus norvegicus) (UniProt P15823+P23944+P43140). Kind of assay: Inhibitory activity against adrenergic alpha-1 receptor in rat frontal cortex tissue at 1 uM. It counts as tissue-based.
The target of assay [4] is T2, 5-hydroxytryptamine receptor 2A. Put plainly: Inhibitory activity against cloned human 5HT2A receptor in […] cells at 100 nM. The format is cell-based.
The target in assay [5] is T4, Adrenergic receptor alpha-1 (Rattus norvegicus). Put plainly: Inhibitory activity against adrenergic alpha1 receptor in rat frontal cortex tissue at 100 nM. The format is tissue-based.
The target of assay [6] is T3, D(2) dopamine receptor. Kind of assay: Displacement of [3H]spiperone from human dopamine D2(short) receptor in rat pituitary GH4C1 cells. The format is cell-based, Pituitary gland cell. The method, boiled down:
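Rat pituitary GH4C1 cells stably expressing cloned hD2 (short isoform), with [3H]spiperone displacement. Non-specific binding was defined with […]. Ki was calculated by Cheng–Prusoff transformation.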

The target in assay [7] is T5, Adrenergic receptor alpha-1 (Rattus norvegicus, UniProt P15823+P23944+P43140).
T5 sequence (P15823 whole entry): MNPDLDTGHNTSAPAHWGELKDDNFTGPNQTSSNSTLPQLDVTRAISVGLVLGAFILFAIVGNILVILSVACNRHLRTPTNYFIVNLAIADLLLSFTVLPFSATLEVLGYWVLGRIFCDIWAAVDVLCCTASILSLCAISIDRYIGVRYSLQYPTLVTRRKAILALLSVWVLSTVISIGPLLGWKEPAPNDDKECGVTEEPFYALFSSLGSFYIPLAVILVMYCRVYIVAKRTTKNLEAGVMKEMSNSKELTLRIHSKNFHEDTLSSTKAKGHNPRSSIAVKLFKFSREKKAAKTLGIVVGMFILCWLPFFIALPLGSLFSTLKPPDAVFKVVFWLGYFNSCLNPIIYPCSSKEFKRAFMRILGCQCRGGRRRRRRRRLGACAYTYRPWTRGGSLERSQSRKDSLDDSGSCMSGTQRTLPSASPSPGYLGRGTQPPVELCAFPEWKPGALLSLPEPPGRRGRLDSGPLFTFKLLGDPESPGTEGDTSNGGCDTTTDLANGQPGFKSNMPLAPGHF
T5 sequence (P23944 whole entry): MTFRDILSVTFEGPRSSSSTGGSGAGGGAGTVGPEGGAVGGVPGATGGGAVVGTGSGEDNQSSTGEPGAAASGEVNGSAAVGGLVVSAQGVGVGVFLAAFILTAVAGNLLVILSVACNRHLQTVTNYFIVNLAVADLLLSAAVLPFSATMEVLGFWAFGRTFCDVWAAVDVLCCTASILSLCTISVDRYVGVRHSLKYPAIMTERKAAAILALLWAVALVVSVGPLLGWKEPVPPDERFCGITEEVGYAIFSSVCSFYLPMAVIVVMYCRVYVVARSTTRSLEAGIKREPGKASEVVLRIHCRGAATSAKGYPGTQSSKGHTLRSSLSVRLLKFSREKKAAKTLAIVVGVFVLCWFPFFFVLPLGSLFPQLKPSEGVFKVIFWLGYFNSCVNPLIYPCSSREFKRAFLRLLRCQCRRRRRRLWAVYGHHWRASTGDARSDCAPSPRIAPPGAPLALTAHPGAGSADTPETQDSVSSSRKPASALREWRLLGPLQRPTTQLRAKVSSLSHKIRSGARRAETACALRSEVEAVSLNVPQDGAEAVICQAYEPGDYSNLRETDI
T5 sequence (P43140 whole entry): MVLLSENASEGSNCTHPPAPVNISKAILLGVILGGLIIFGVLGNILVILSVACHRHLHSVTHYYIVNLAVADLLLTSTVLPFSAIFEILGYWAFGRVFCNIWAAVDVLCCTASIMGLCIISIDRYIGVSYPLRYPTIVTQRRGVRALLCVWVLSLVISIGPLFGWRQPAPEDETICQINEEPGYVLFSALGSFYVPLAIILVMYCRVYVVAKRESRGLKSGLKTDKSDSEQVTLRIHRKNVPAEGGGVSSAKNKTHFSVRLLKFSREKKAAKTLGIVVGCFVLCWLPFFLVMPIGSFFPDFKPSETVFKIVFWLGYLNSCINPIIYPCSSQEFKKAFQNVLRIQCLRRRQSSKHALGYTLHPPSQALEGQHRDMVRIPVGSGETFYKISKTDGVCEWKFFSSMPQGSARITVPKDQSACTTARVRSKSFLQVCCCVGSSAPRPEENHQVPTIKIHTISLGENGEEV
Put plainly: Displacement of 7-methoxy-[3H]prazosin from adrenergic alpha-1 receptor in rat frontal cortex tissue. It counts as tissue-based. The method, boiled down:
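Rat frontal cortex tissue as receptor source, with 7-methoxy-[3H]prazosin as radioligand. Non-specific binding was defined with […]. Ki was obtained by Cheng–Prusoff transformation and reported as the mean of at least two independent determinations ± SEM.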

T3 sequence (P14416 whole entry): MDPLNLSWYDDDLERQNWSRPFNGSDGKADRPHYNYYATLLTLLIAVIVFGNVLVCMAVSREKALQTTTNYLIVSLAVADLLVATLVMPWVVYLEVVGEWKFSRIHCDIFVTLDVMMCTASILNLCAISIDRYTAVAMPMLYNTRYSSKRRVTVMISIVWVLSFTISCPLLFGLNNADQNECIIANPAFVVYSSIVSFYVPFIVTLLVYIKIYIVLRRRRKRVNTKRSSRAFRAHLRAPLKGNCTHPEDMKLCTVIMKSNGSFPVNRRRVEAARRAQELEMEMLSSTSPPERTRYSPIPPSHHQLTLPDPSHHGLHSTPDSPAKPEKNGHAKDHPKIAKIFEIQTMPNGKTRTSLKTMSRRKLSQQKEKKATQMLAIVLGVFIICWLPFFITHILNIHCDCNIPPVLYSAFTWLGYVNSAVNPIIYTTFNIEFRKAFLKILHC

`O=C(N[C@H]1CCN(Cc2ccc(C(F)(F)F)cc2)C1)c1ccc(-c2cccs2)cc1`: the inhibitory constant (Ki) on D(4) dopamine receptor worked out at 14 nM; in assay [1] it was 130 nM. Besides, the inhibition turned out to be 7% on D(2) dopamine receptor [2] and 2% in assay [3].
The molecule `O=C(N[C@H]1CCN(Cc2cccc(C(F)(F)F)c2)C1)c1ccc(-c2cccs2)cc1` showed a Ki at D(4) dopamine receptor of 22 nM. Also, the inhibition in assay [4] stood at 76%; on D(2) dopamine receptor [2] it was 0%; in assay [5], 0%.
As for `O=C(N[C@H]1CCN(Cc2ccccc2F)C1)c1ccc(-c2cccs2)cc1`, the Ki on D(4) dopamine receptor came to 33 nM; at D(2) dopamine receptor [6], 38000 nM; in assay [7], 6900 nM. This molecule also had an inhibition in assay [4] of 89%.
`O=C(N[C@H]1CCN(Cc2ccccc2)C1)c1ccc(-c2cccs2)cc1` registered a Ki in assay [1] of 1.8 nM.
Regarding `O=C(N[C@H]1CCN(Cc2ccc(OC(F)(F)F)cc2)C1)c1cccc(-c2cccs2)c1`, the inhibitory constant (Ki) came to 52 nM on D(4) dopamine receptor, 5600 nM in assay [1], 500 nM at D(2) dopamine receptor [6] and 1200 nM in assay [7].
As to `O=C(N[C@H]1CCN(Cc2ccc(OC(F)(F)F)cc2)C1)c1ccc(-c2cccs2)cc1`, the results for the Ki (on D(4) dopamine receptor; in assay [1]; in assay [7]) were 78 nM, 140 nM and 16000 nM, respectively. The inhibition against D(2) dopamine receptor [2] was 7%.
On to `COc1cccc(CN2CC[C@H](NC(=O)c3ccc(-c4cccs4)cc3)C2)c1`, for which the Ki on D(4) dopamine receptor was determined as 14 nM; in assay [1], 22 nM; on D(2) dopamine receptor [6] it was 4460 nM; in assay [7] it was 920 nM.
In the same order, the values of `O=C(N[C@H]1CCN(Cc2ccc(Cl)cc2)C1)c1cccc(-c2cccs2)c1` are 16 nM, 1100 nM, 230 nM and 220 nM.
Taken in the same sequence, the figures for `O=C(N[C@H]1CCN(Cc2ccc(F)cc2)C1)c1ccc(-c2cccs2)cc1` were 5 nM, 14 nM, 1500 nM and 420 nM.
As to `O=C(N[C@H]1CCN(Cc2ccccc2)C1)c1cccc(-c2cccs2)c1`, in assay [1], the Ki worked out at 460 nM.
As to `O=C(N[C@H]1CCN(Cc2ccc3c(c2)OCO3)C1)c1ccc(-c2cccs2)cc1`, the Ki came out at 7 nM on D(4) dopamine receptor, 1800 nM on D(2) dopamine receptor [6] and 400 nM in assay [7]. The inhibition in assay [4] worked out at 89%.
In the case of `O=C(N[C@H]1CCN(Cc2ccc(C(F)(F)F)cc2)C1)c1cccc(-c2cccs2)c1`, the inhibitory constant (Ki) came out at 21 nM at D(4) dopamine receptor, 740 nM in assay [1], 1300 nM at D(2) dopamine receptor [6] and 360 nM in assay [7].
Take `O=C(N[C@H]1CCN(Cc2ccc(Cl)c(Cl)c2)C1)c1ccc(-c2cccs2)cc1`: the inhibitory constant (Ki) on D(4) dopamine receptor stood at 15 nM; in assay [1] it was 22 nM; at D(2) dopamine receptor [6] it was 29000 nM; in assay [7], 5000 nM.
Taken in the same sequence, the figures for `O=C(N[C@H]1CCN(Cc2ccc(F)c(F)c2)C1)c1ccc(-c2cccs2)cc1` were 14 nM, 16 nM, 18000 nM and 10000 nM.
Taken in the same sequence, the figures for `Cc1ccc(CN2CC[C@H](NC(=O)c3cccc(-c4cccs4)c3)C2)cc1` were 4 nM, 610 nM, 60 nM and 80 nM.
